Results from ChEMBL document CHEMBL5724801, “EUbOPEN Chemogenomics Library - Multiplex” (2024).
Values joined by “and” are separate entries in the source; they are usually repeats but may differ in a detail not shown here. Equal entries are not always repeated.

Test system: U2OS
Experiment: Multiplex assay against U2OS
Type: toxicity, cell-based
Conditions: human
Procedure, shortened: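 Phenotypes for tubulin, mitochondrial mass and membrane permeability are expressed as per cents of healthy-nucleus cells. Cells were stained live at seeding with Hoechst33342, BioTracker Green Microtubule Cytoskeleton Dye, MitoTracker Red and Annexin V Alexa Fluor 680, then imaged after compound addition on a CQ1 microscope at 37°C and 5% CO2. Machine-learning gating in CellPathfinder separated Hoechst high-intensity objects from normal cells, divided normal cells by nuclear state (healthy, pyknosed, fragmented) and divided pyknosed cells into mitotic or apoptotic.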

[1] = 12 h, 1 µM, compound concentration 1 uM
[2] = 12 h, 10 µM, compound concentration 10 uM
[3] = 24 h, 1 µM, compound concentration 1 uM
[4] = 24 h, 10 µM, compound concentration 10 uM
[5] = 48 h, 1 µM, compound concentration 1 uM
[6] = 48 h, 10 µM, compound concentration 10 uM

## COC[C@@H](CC(C)C)NC1=N/C(=C\c2ccc3ncsc3c2)C(=O)N1C
[1]
  Population Apoptotic (%): 55.88% and 33.33%
  Population Fragmented Nuclei (%): 15.5% and 15.08%
  Population Healthy Nuclei (%): 77.48% and 78.21%
  Population Hoechst High Intensity Objects (%): 0.41% and 0%
  Population Membrane Permeable-Phenotype (%): 0.8% and 2.14%
  Population Mitochondria Different-Phenotype (%): 0.27% and 9.29%
  Population Mitotic Cells (%): 44.12% and 66.67%
  Population Normal (%): 99.59% and 100%
  Population Pyknosed Nuclei (%): 7.02% and 6.7%
  Population Tubulin-Different-Phenotype (%): 1.33% and 0%
  Total Cell Count: 486 and 179
[2]
  Population Apoptotic (%): 25% and 29.63%
  Population Fragmented Nuclei (%): 47.65% and 84.45%
  Population Hoechst High Intensity Objects (%): 29.32% and 10.96%
  Population Membrane Permeable-Phenotype (%): 4.62% and 2.68%
  Population Mitotic Cells (%): 75% and 70.37%
  Population Normal (%): 70.68% and 89.04%
  Population Pyknosed Nuclei (%): 3.24% and 3.02%
  Population Tubulin-Different-Phenotype (%): 20.13% and 12.5%
  Total Cell Count: 873 and 1004
[3]
  Population Apoptotic (%): 67.39% and 47.62%
  Population Fragmented Nuclei (%): 12.71% and 10%
  Population Healthy Nuclei (%): 79.7% and 80.87%
  Population Hoechst High Intensity Objects (%): 0%
  Population Membrane Permeable-Phenotype (%): 0.41% and 0%
  Population Mitochondria Different-Phenotype (%): 0.41% and 6.45%
  Population Mitotic Cells (%): 32.61% and 52.38%
  Population Normal (%): 100%
  Population Pyknosed Nuclei (%): 7.59% and 9.13%
  Population Tubulin-Different-Phenotype (%): 0.83% and 0%
  Total Cell Count: 606 and 230
[4]
  Population Fragmented Nuclei (%): 53.16% and 86.53%
  Population Hoechst High Intensity Objects (%): 30.44% and 12.75%
  Population Membrane Permeable-Phenotype (%): 2.98% and 2.22%
  Population Mitotic Cells (%): 91.67% and 75%
  Population Normal (%): 69.56% and 87.25%
  Population Pyknosed Nuclei (%): 4.34% and 3.2%
  Population Tubulin-Different-Phenotype (%): 20% and 8.89%
  Total Cell Count: 795 and 1004
[5]
  Population Apoptotic (%): 48.44% and 55.56%
  Population Fragmented Nuclei (%): 12.46% and 10.34%
  Population Healthy Nuclei (%): 81.16% and 82.49%
  Population Hoechst High Intensity Objects (%): 0.69% and 0.79%
  Population Membrane Permeable-Phenotype (%): 1.6% and 0.64%
  Population Mitochondria Different-Phenotype (%): 0% and 3.54%
  Population Mitotic Cells (%): 51.56% and 44.44%
  Population Normal (%): 99.31% and 99.21%
  Population Pyknosed Nuclei (%): 6.38% and 7.16%
  Population Tubulin-Different-Phenotype (%): 0.86% and 0%
  Total Cell Count: 1010 and 380
[6]
  Population Apoptotic (%): 42.86% and 52.83%
  Population Fragmented Nuclei (%): 86.99% and 92.61%
  Population Healthy Nuclei (%): 3.8% and 2.78%
  Population Hoechst High Intensity Objects (%): 32.94% and 15.32%
  Population Membrane Permeable-Phenotype (%): 3.85% and 3.12%
  Population Mitochondria Different-Phenotype (%): 0% and 3.12%
  Population Mitotic Cells (%): 57.14% and 47.17%
  Population Normal (%): 67.06% and 84.68%
  Population Pyknosed Nuclei (%): 9.21% and 4.61%
  Population Tubulin-Different-Phenotype (%): 3.85% and 6.25%
  Total Cell Count: 1020 and 1358

## O=C(NCc1cccc(O)c1)Nc1nc(-c2ccncc2)cs1
[1]
  Population Apoptotic (%): 37.74% and 30.77%
  Population Fragmented Nuclei (%): 4.64% and 3.9%
  Population Healthy Nuclei (%): 83.06% and 79.22%
  Population Hoechst High Intensity Objects (%): 0% and 0.65%
  Population Membrane Permeable-Phenotype (%): 0.84% and 1.64%
  Population Mitochondria Different-Phenotype (%): 0.28% and 9.02%
  Population Mitotic Cells (%): 62.26% and 69.23%
  Population Normal (%): 100% and 99.35%
  Population Pyknosed Nuclei (%): 12.3% and 16.88%
  Population Tubulin-Different-Phenotype (%): 1.96% and 0%
  Total Cell Count: 431 and 155
[2]
  Population Apoptotic (%): 52.63% and 52.17%
  Population Fragmented Nuclei (%): 2.65% and 6.96%
  Population Healthy Nuclei (%): 82.23% and 73.04%
  Population Hoechst High Intensity Objects (%): 0.26% and 0%
  Population Membrane Permeable-Phenotype (%): 1.61% and 4.76%
  Population Mitotic Cells (%): 47.37% and 47.83%
  Population Normal (%): 99.74% and 100%
  Population Pyknosed Nuclei (%): 15.12% and 20%
  Population Tubulin-Different-Phenotype (%): 2.9% and 0%
[3]
  Population Apoptotic (%): 47.5% and 43.18%
  Population Fragmented Nuclei (%): 2.77% and 4.12%
  Population Healthy Nuclei (%): 82.47% and 73.2%
  Population Hoechst High Intensity Objects (%): 0%
  Population Membrane Permeable-Phenotype (%): 1.12% and 3.52%
  Population Mitochondria Different-Phenotype (%): 0% and 5.63%
  Population Mitotic Cells (%): 52.5% and 56.82%
  Population Normal (%): 100%
  Population Pyknosed Nuclei (%): 14.76% and 22.68%
  Population Tubulin-Different-Phenotype (%): 0.67% and 0%
  Total Cell Count: 542 and 194
[4]
  Population Apoptotic (%): 44.26% and 50%
  Population Fragmented Nuclei (%): 3.67% and 6.77%
  Population Healthy Nuclei (%): 83.15% and 67.67%
  Population Hoechst High Intensity Objects (%): 0%
  Population Membrane Permeable-Phenotype (%): 1.82% and 5.56%
  Population Mitotic Cells (%): 55.74% and 50%
  Population Normal (%): 100%
  Population Pyknosed Nuclei (%): 13.17% and 25.56%
  Population Tubulin-Different-Phenotype (%): 1.82% and 1.11%
[5]
  Population Apoptotic (%): 50.98% and 51.79%
  Population Fragmented Nuclei (%): 4.55% and 3.91%
  Population Healthy Nuclei (%): 84.92% and 77.85%
  Population Hoechst High Intensity Objects (%): 0.1% and 0%
  Population Membrane Permeable-Phenotype (%): 0.12% and 2.09%
  Population Mitochondria Different-Phenotype (%): 0% and 3.35%
  Population Mitotic Cells (%): 49.02% and 48.21%
  Population Normal (%): 99.9% and 100%
  Population Pyknosed Nuclei (%): 10.54% and 18.24%
  Population Tubulin-Different-Phenotype (%): 1.22% and 1.26%
[6]
  Population Apoptotic (%): 60.92% and 61.11%
  Population Fragmented Nuclei (%): 2.84% and 9.2%
  Population Healthy Nuclei (%): 84.18% and 68.71%
  Population Hoechst High Intensity Objects (%): 0%
  Population Membrane Permeable-Phenotype (%): 1.6% and 6.25%
  Population Mitochondria Different-Phenotype (%): 0% and 18.75%
  Population Mitotic Cells (%): 39.08% and 38.89%
  Population Normal (%): 100%
  Population Pyknosed Nuclei (%): 12.99% and 22.09%
  Population Tubulin-Different-Phenotype (%): 1.24% and 0.89%

## CCCCCC(O)/C=C/[C@H]1C(=O)CC(O)C1C/C=C\CCCC(=O)O (stereo partly specified)
[1]
  Population Apoptotic (%): 60% and 88%
  Population Fragmented Nuclei (%): 28% and 15%
  Population Healthy Nuclei (%): 59% and 76%
  Population Hoechst High Intensity Objects (%): 1% and 0%
  Population Membrane Permeable-Phenotype (%): 5% and 8%
  Population Mitochondria Different-Phenotype (%): 4% and 6%
  Population Normal (%): 98% and 99%
  Population Pyknosed Nuclei (%): 12% and 8%
  Population Tubulin-Different-Phenotype (%): 4% and 8%
  Total Cell Count: 203 and 113
[2]
  Population Apoptotic (%): 71% and 66%
  Population Fragmented Nuclei (%): 23% and 16%
  Population Healthy Nuclei (%): 69% and 73%
  Population Hoechst High Intensity Objects (%): 2%
  Population Membrane Permeable-Phenotype (%): 8% and 10%
  Population Mitochondria Different-Phenotype (%): 3% and 2%
  Population Mitotic Cells (%): 28% and 33%
  Population Normal (%): 97%
  Population Pyknosed Nuclei (%): 7% and 9%
  Population Tubulin-Different-Phenotype (%): 5% and 4%
  Total Cell Count: 190 and 94
[3]
  Population Apoptotic (%): 86% and 90%
  Population Fragmented Nuclei (%): 27% and 16%
  Population Healthy Nuclei (%): 63% and 74%
  Population Hoechst High Intensity Objects (%): 2% and 0%
  Population Membrane Permeable-Phenotype (%): 3% and 5%
  Population Mitochondria Different-Phenotype (%): 0% and 7%
  Population Mitotic Cells (%): 13% and 9%
  Population Normal (%): 98% and 99%
  Population Pyknosed Nuclei (%): 8%
  Population Tubulin-Different-Phenotype (%): 1% and 4%
  Total Cell Count: 250 and 131
[4]
  Population Apoptotic (%): 100% and 90%
  Population Fragmented Nuclei (%): 23% and 16%
  Population Healthy Nuclei (%): 66% and 74%
  Population Hoechst High Intensity Objects (%): 1% and 2%
  Population Membrane Permeable-Phenotype (%): 6% and 5%
  Population Mitochondria Different-Phenotype (%): 4% and 1%
  Population Mitotic Cells (%): 0% and 10%
  Population Normal (%): 98% and 97%
  Population Pyknosed Nuclei (%): 9% and 8%
  Population Tubulin-Different-Phenotype (%): 4% and 2%
  Total Cell Count: 216 and 118
[5]
  Population Apoptotic (%): 89% and 100%
  Population Fragmented Nuclei (%): 19% and 13%
  Population Healthy Nuclei (%): 71% and 79%
  Population Hoechst High Intensity Objects (%): 2%
  Population Membrane Permeable-Phenotype (%): 4% and 5%
  Population Mitochondria Different-Phenotype (%): 3% and 4%
  Population Mitotic Cells (%): 10% and 0%
  Population Normal (%): 97%
  Population Pyknosed Nuclei (%): 8% and 7%
  Population Tubulin-Different-Phenotype (%): 2% and 3%
  Total Cell Count: 334 and 189
[6]
  Population Apoptotic (%): 89% and 100%
  Population Fragmented Nuclei (%): 23% and 21%
  Population Healthy Nuclei (%): 67% and 70%
  Population Hoechst High Intensity Objects (%): 3% and 2%
  Population Membrane Permeable-Phenotype (%): 6% and 7%
  Population Mitochondria Different-Phenotype (%): 3%
  Population Mitotic Cells (%): 10% and 0%
  Population Normal (%): 96% and 97%
  Population Pyknosed Nuclei (%): 9% and 7%
  Population Tubulin-Different-Phenotype (%): 4% and 3%
  Total Cell Count: 302 and 161
